Screens: PubChem, Sanford-Burnham Center for Chemical Genomics
Shown are actives, neighbours in structure and some others; about 1.5% of the full set was active somewhere.
EBI2 block – EBI2 receptor antagonists, beta-arrestin recruitment, primary screen, cell-based, luminescence, 7a,25-OHC stimulation, uHTS | hit rate 0.81% among 360,000 | inhibition, % at 5 µM | 7a,25-OHC stimulated; in the data active = inhibition above about 38%;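 note: enzyme fragment complementation signal reports receptor beta-arrestin coupling in cells; 0% = agonist plus DMSO wells and 100% = wells without agonist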
CXCR6 inh – CXCR6 receptor inhibitors, primary screen, cell-based, beta-arrestin, luminescence, CHO-K1 PathHunter, 1536-well | C-X-C chemokine receptor type 6 (Homo sapiens), O00574 | inhibition, % at 20 µM | hit rate 0.36% among 360,000 | AID 602244, 2012; in the data active = inhibition above about 34%, passing the limit was not always enough;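 note: antagonist mode with CXCL16 agonist at 10 nM final; 0% = 10 nM CXCL16 with DMSO and 100% = unstimulated wells without agonist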
Target sequence (O00574 whole entry, looked up): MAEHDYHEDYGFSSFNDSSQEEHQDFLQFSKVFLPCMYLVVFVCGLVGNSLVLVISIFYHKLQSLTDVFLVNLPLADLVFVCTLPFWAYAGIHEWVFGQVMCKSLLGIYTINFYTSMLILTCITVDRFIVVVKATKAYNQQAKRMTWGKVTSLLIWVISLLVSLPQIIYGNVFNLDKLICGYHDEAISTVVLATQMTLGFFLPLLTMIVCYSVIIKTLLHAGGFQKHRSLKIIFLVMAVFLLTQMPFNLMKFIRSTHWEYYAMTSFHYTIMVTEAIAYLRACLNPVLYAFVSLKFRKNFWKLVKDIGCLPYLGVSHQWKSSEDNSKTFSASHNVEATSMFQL
APJ ag – agonists of human apelin receptor APJ, primary screen, CHO-K1 cells, PathHunter beta-arrestin, luminescence; P35414; activation, % at 20 µM; 0% DMSO wells, 100% apelin; hit rate 0.11% among 330,000;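 active = activation more than six SD over the plate average, tested at 20 µM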;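 note: 0% = DMSO alone and 100% = apelin-13 at 10 nM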
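Assay system – PathHunter CHO-K1 APJ (AGTRL-1) beta-arrestin reporter cells · Compound – one dose, 20 µM compound, 1% DMSO · Timing – compound 90 min 25 °C, reagent 1 h · Measured by – luminescence from split beta-galactosidase complementation, Galacton Star/Emerald II substrate · Measure – beta-arrestin recruitment to APJ as agonist activity, luminescent signal · Benchmarks – DMSO vs Apelin-13 10 nM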
CCR6 antagonist – CCR6 receptor antagonists, primary screen, cell-based, CHO-K1, luminescence, beta-arrestin, uHTS; C-C chemokine receptor type 6 (Homo sapiens), P51684; CHO-K1 CCR6 PathHunter beta-arrestin, CCL20-stimulated; inhibition, % at 20 µM; hit rate 0.49% among 340,000; AID 493098, 2011;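 active = compounds whose inhibition of the agonist-driven luminescence signal at 20 µM reaches about 50%, limit read from the data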;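 note: cells stimulated with CCL20 at 14 nM final; plate controls were DMSO with CCL20 for no effect and DMSO without agonist for full effect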
Target sequence (P51684 whole entry, looked up): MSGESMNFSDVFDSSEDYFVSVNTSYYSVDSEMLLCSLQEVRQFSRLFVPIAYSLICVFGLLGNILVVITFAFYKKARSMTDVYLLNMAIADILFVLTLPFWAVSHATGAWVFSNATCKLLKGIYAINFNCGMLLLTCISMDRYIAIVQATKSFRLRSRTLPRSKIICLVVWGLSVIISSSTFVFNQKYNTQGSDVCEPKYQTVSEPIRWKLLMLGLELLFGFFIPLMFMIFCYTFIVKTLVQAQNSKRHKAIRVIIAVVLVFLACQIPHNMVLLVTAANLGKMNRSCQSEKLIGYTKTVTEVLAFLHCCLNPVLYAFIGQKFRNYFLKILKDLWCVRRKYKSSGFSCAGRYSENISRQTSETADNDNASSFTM
APJ antag – antagonists of human apelin receptor APJ, primary screen, CHO-K1 cells, beta-arrestin complementation, luminescence; hit rate 0.32% among 330,000; inhibition, % at 20 µM; P35414;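 active = inhibition above about 40% at 20 µM, limit read from the data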;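 note: cells challenged with 10 nM apelin-13 agonist together with compound; plate controls were apelin-13 plus DMSO wells for no effect and DMSO wells lacking apelin-13 for full effect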
CXCR6 antag conf – CXCR6 receptor antagonists, confirmation, cell-based, single concentration, beta-arrestin, luminescence. shares compounds with CXCR6 inh. CHO-K1 CXCR6 PathHunter beta-arrestin. inhibition, % at 20 µM. hit rate 65% among 700. AID 602409, 2012;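 active = mean inhibition over four retests above 40%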;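 note: receptor stimulated with 10 nM CXCL16 agonist; beta-galactosidase fragment complementation upon beta-arrestin recruitment to receptor; plate controls were CXCL16 plus DMSO for no effect and DMSO without CXCL16 for full effect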
The depositor's hits bear a star; . = no result shown.

SMILES | EBI2 block | CXCR6 inh | APJ ag | CCR6 antagonist | APJ antag | CXCR6 antag conf
COc1ccccc1OCC(O)Cn1nc(C)cc1C (centres undefined) | -5 | -6 | 0 | 5 | 13 | .
CCN(CC)CC(C)(C)C(=O)/C=C/c1ccc(/C=C/C(=O)C(C)(C)CN(CC)CC)cc1 | 78* | 98* | . | 113* | . | 95*
CC(C(=O)NCCS(=O)(=O)c1ccc(Cl)cc1)S(=O)(=O)c1ccc(Cl)cc1 (centres undefined) | 7 | -3 | -4 | 6 | 10 | .
COCCN(C(=O)c1ccc(N(C)S(=O)(=O)c2ccc(C)cc2)cc1)c1c(N)n(CC(C)C)c(=O)[nH]c1=O | -11 | 5 | . | 18 | . | .
CCn1c(C)nc2cc(NC(=O)Nc3cccc(C(C)=O)c3)ccc21 | -7 | 9 | -2 | 0 | -3 | .
C=CCNc1nc(C(=O)OCC(=O)c2ccccc2)cs1 | -11 | 103* | -3 | 0 | 0 | 12
Fc1ccc(CNC(=S)Nc2ccccc2Cl)cc1 | -10 | 47* | -1 | -7 | -4 | 9
Cc1ccc(P(=O)(c2ccc(C)cc2)[C@@H](NC(c2ccccc2)c2ccccc2)c2ccccc2)cc1 | 27 | 41* | . | . | . | 41*
CCOc1ccc(CN2CCN(Cc3cn(CC)nc3C)CC2CCO)cc1 (centres undefined) | 1 | 47* | -3 | -10 | 11 | 2
Cc1c(CCCl)c(Cl)n2c(nc3ccccc32)c1C#N | 67* | 44* | . | 63* | . | 40
CCCC(=O)OCCNc1cc(SCc2ccco2)c2nonc2c1[N+](=O)[O-] | -26 | 38* | 5 | 67* | -23 | 53*
CCc1ccc(C(=O)COC(=O)CNC(=O)Cc2ccccc2)cc1 | 9 | -5 | -3 | -2 | -1 | .
CS(=O)(=O)N1CCC(C(=O)N2CCN(C(c3ccccc3)c3ccccc3)CC2)CC1 | 0 | 2 | -3 | 1 | 11 | .
Cc1ccc(OCc2nc3c4c(ncn3n2)-c2ccccc2CC42CCCC2)cc1 | 25 | 6 | -3 | 14 | 18 | .
O=C(Nc1ccccc1)c1nnsc1S(=O)c1ccc(Cl)cc1 (centres undefined) | 27 | 89* | -4 | 101* | 21 | 97*
Cc1cc(N2C(=O)C(O)=C(C(=O)c3cc4ccccc4o3)C2c2cccc(Br)c2)no1 (centres undefined) | 11 | 5 | -3 | 4 | 31 | .
Cc1c(NC(=O)Nc2ccc3c(c2)OCO3)cccc1[N+](=O)[O-] | -8 | 1 | -1 | 9 | 15 | .
Nc1ccc(C(=O)C(=O)c2ccc(N)cc2)cc1 | 1 | 2 | -3 | 11 | 4 | .
COC(=O)CC1(CC(N)=O)SCCS1 | 5 | -1 | . | 0 | . | .
CSCCC(C(=O)Nc1c(C)cccc1C)N1CCN(c2ccc(F)cc2)CC1 (centres undefined) | -21 | -2 | . | . | . | .
O=C1N=C(N2CCCCC2)S/C1=C\c1ccncc1 | 2 | -2 | 1 | 2 | 1 | .
CC(=O)N1CCN(S(=O)(=O)c2cccc(C(=O)NNC(=O)COc3ccc(Cl)cc3C)c2)CC1 | 5 | -11 | -1 | 9 | 8 | .
Cc1cc(OC(=O)Cc2cccc3ccccc23)c([N+](=O)[O-])c(=O)[nH]1 | -13 | 39* | -5 | -9 | 5 | -2
CC(=O)NCCNc1nc2cc(-c3cnn(CCC(C)C)c3)sc2c(=O)n1C | -5 | -3 | . | . | . | .
O=[N+]([O-])c1ccc(N/N=C/c2sc(N3CCOCC3)nc2-c2ccccc2)c(S(=O)(=O)Nc2ccccc2Cl)c1 | 15 | 54* | . | 58* | . | 60*
SMILES | EBI2 block | CXCR6 inh | APJ ag | CCR6 antagonist | APJ antag | CXCR6 antag conf
CCCS(=O)(=O)Nc1ccc(N2CCCCC2)c(S(=O)(=O)Nc2ccccc2OC)c1 | 27 | 6 | -4 | 17 | 3 | .
COc1ccc(-c2nn(C)c(=O)c3ccccc23)cc1NC(=O)Cn1nc(C)c2ccccc2c1=O | 12 | 37* | -10 | 66* | 37 | 47*
CCCOc1ccc(C(=O)NNC(=S)NC(=O)c2cc(-c3ccc(Cl)cc3)nc3ccccc23)cc1 | 14 | 45* | -8 | 43 | 30 | 37
COC(=O)c1ccc(NC(=O)c2nc(S(=O)(=O)Cc3cccc(C)c3)ncc2Cl)cc1 | 47* | 66* | -11 | 67* | 34 | 61*
C=C1C(=O)C23CCC4C(C)(C(=O)OC)CCCC4(C)C2CCC1(O)C3 (centres undefined) | 78* | 79* | . | 86* | . | 89*
N#CCC(=O)Nc1ccc(C(=O)OCC(=O)N(C2CCCCC2)C2CCCCC2)cc1 | 4 | -6 | 0 | 8 | 0 | .
COc1cccc(NC(=O)Nc2ccc3nc(C)c(C)nc3c2)c1 | 6 | 1 | 2 | 2 | 3 | .
Cc1ccc2c(Cl)cc(Cl)c(O)c2n1 | 30 | 49* | . | 97* | . | 70*
Cn1c(=Nc2ccc(N3CCOCC3)cc2)ccc2ccccc21 | 6 | 7 | 0 | -5 | -3 | .
C[C@@H]1CC[C@H](Cc2ccc(-n3cccc3)cc2)N1C(=O)OC(C)(C)C | 11 | 53* | . | . | . | 10
CCCN1C(=O)/C(=C/c2ccc(C)s2)SC1=Nc1ccc(OC)cc1 | 13 | 10 | -7 | 22 | 13 | .
O=C1C=C(c2ccccc2)C(=O)N1Nc1ccccc1 | 3 | 31 | 11 | . | 8 | .
Cc1nnc(SCC(=O)NCCc2ccccc2)s1 | -1 | -8 | -5 | 6 | -6 | .
O=[N+]([O-])c1ccc(Sc2cccc3cccnc23)c([N+](=O)[O-])c1 | 33 | 53* | -4 | 56* | 37 | 70*
Cc1ccc(C(=O)NCc2ccc3c(c2)OCO3)c(Cl)c1 | -7 | 2 | . | . | . | .
O=C(C1CCCCC1)N1CCCn2c1nc1ccccc12 | 2 | -23 | -3 | -3 | 4 | .
O=C(CCCN1C(=O)c2ccccc2C1=O)Nc1ccccc1C(=O)N1CCOCC1 | -5 | 66* | 1 | 34 | 11 | 10
Cc1cc2nc3ccc(N(C)C)cc3nc2cc1N | -14 | 4 | 8 | 18 | -7 | .
Cc1nn(-c2nc3ccccc3[nH]2)c(N)c1-c1ccccc1 | 11 | 49* | -7 | . | 19 | 53*
Cc1cccc(CS(=O)(=O)c2ncc(Cl)c(C(=O)NCc3ccc4c(c3)OCO4)n2)c1 | 17 | 57* | -5 | 48 | -11 | 44*
Cc1ccc(S(=O)(=O)N2CCC(C(=O)NCC(C)(C)N3CCOCC3)CC2)c(C)c1 | 9 | 2 | -1 | -3 | 2 | .
O=[N+]([O-])c1cc(-c2ncccn2)c([N+](=O)[O-])s1 | 10 | 56* | -2 | 85* | 6 | 73*
